Out of some 2,100 compounds screened, about 75 (4%) were called active.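 Rule for the calls: active = calcium fluorescence trace judged by eye to show a response, as agonist, enhancer of the glutamate response, or inhibitor; inactive = trace judged by eye to show no response.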 What follows is part of a selection rich in actives, with near analogues and random picks from the rest.
The compounds below were run against Metabotropic glutamate receptor 8 (Rattus norvegicus) (UniProt P70579) (assay: mGlu8-mediated intracellular calcium response modulators – cell-based, HEK293 rmGlu8, Gqi9 chimera, Fluo-4 calcium, counter-screen for GIRK activator project, confirmation (AID 623869)). Settings: HEK293 rmGlu8/Gqi9 calcium flux, Fluo-4 fluorescence; glutamate at EC20 added after compound.
Metabotropic glutamate receptor 8 (Rattus norvegicus), sequence (P70579 whole entry, looked up): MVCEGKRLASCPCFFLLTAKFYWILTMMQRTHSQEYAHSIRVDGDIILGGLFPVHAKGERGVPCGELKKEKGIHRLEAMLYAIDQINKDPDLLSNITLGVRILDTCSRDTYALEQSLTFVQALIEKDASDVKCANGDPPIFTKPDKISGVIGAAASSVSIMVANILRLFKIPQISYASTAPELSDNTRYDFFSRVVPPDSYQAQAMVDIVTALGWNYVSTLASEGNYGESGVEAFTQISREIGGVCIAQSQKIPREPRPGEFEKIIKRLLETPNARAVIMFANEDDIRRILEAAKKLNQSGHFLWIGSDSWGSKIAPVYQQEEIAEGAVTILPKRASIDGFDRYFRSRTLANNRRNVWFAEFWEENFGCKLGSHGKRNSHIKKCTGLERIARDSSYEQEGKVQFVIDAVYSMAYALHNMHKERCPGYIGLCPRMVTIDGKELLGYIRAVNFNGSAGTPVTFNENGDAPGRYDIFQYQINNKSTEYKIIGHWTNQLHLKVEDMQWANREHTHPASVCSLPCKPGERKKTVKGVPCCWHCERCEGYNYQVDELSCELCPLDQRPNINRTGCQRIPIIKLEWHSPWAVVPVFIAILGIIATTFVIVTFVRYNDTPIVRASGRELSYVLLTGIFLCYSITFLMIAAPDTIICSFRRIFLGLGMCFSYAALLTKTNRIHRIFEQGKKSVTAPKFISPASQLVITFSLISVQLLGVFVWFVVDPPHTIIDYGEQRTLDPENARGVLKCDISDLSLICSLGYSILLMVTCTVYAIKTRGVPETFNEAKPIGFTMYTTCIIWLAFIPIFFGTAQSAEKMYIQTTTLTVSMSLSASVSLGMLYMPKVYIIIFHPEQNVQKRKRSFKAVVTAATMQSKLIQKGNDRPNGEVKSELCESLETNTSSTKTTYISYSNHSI
Summary of the method: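 System – HEK-293 cells stably expressing rat mGlu8, plus transient chimeric Gqi9 · Medium – HEPES-buffered HBSS, pH 7.4 · Also added – EC20 glutamate · Compound – one dose, 20 µM addition solution, 0.2% DMSO · Times – compound 4 min before glutamate, then 2 min recording · Measured by – Fluo-4 calcium fluorescence sampled at 1 Hz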
`COc1ccc(-c2cc(C(F)(F)F)c3c(n2)sc2c(O)cc(=O)[nH]c23)c(OC)c1` was tested, and the outcome was “active; 2”.
In the case of `O=C(NC(=S)N1CCCc2ccccc21)c1ccc(Br)cc1`, the outcome is reported as “inactive; 0”.
In the case of `O=C(NC(Nc1nc2ccc([N+](=O)[O-])cc2s1)(C(F)(F)F)C(F)(F)F)c1ccccc1Cl`, the outcome is reported as “active; -1”.
For `Cc1ccc(N=C2CCCN2Cc2ccccc2)c(C#N)c1`, the outcome was “inactive; 0”.
`O=C(NC(=S)Nc1nc2c(s1)CCCC2)c1ccccc1` was tested, and the outcome was “inactive; 0”.
In the case of `C=COCCNC(=O)Nc1ccc(Cl)c(Cl)c1`, the outcome is reported as “inactive; 4”.
In the case of `COC(=O)c1ccc(CSc2ccc3nnc(-c4ccccc4)n3n2)o1`, the outcome is reported as “active; 2”.
For `O=C(N/N=C1/C(=O)c2cccc3cccc1c23)c1ccc(Cl)cc1`, the outcome was “inactive; 0”.
For `Cn1c(=O)c2c(nc3sccn32)n(C)c1=O`, the outcome was “inactive; 0”.
`O=C(NC(=S)N1CCN(c2ccc(Cl)cc2[N+](=O)[O-])CC1)c1cccs1` was tested, and the outcome was “inactive; 0”.
`O=C(Nc1nnc(-c2ccccc2Cl)o1)c1nc2ccccc2s1` was tested, and the outcome was “active; 1”.
For `Cc1ccc(NC(=S)c2nc3ccccc3[nH]2)cc1`, the outcome was “inactive; 0”.
`FC(F)(F)c1cccc(N2CCN(C(=S)NC3CCCCC3)CC2)c1` was tested, and the outcome was “inactive; 0”.
`O=C(Nc1ccc2[nH]c(=S)sc2c1)c1ccccc1` was tested, and the outcome was “inactive; 0”.
`COc1ccc(-c2nnc(CSc3nc4ccccc4c(=O)n3C)o2)cc1OC` was tested, and the outcome was “active; 2”.
`O=C(Nc1nc(-c2ccccc2)c(-c2ccccc2)o1)c1ccc(F)cc1` was tested, and the outcome was “inactive; 0”.
In the case of `O=C(NNC(=S)Nc1cccc2ccccc12)c1cccc(Br)c1`, the outcome is reported as “inactive; 0”.
`Cc1ccc(Nc2cc(C)nn2-c2nc(C)cc(=O)[nH]2)cc1` was tested, and the outcome was “active; -1”.
`COc1ccc(CCNC(=O)CSc2nnc(-c3ccc(F)cc3)c3ccccc23)cc1OC` was tested, and the outcome was “inactive; 0”.
For `COc1ccc2nc(/N=C/c3c(C)[nH]n(-c4ccc(C)cc4C)c3=O)sc2c1`, the outcome was “inactive; 2”.
In the case of `c1ccc(Cc2nnc(-c3ccccc3)o2)cc1`, the outcome is reported as “active; -1”.
For `Cc1ccc(C)c(N=C2CCCN2Cc2ccccc2)c1C#N`, the outcome was “inactive; 0”.
With `COc1ccc(CN(CCC#N)C(=S)NC(=O)c2ccccc2)cc1` the outcome was “inactive; 0”.
With `CCOc1ccc(-c2nc(-c3ccncc3)no2)cc1OCC` the outcome was “inactive; 0”.
`Cc1ccc(N2C(=S)N=C(Nc3ccccc3C)C23CCOC(C)(C)C3)cc1` (stereo unspecified) was tested, and the outcome was “inactive; 0”.
In the case of `Cc1ccc(C)c(NC(=S)NNC(=O)c2csc3c2CCC(C)C3)c1` (stereo unspecified), the outcome is reported as “inactive; 0”.
For `CCOc1ccc(-c2nc(-c3cccnc3)no2)cc1OCC`, the outcome was “active; 2”.
`CCC(=O)n1nc(-c2cccnc2)nc1NCc1ccc(OC)cc1` was tested, and the outcome was “inactive; 0”.
For `CC1Cc2ccccc2N1C(=S)NC(=O)c1ccc(Cl)cc1Cl` (stereo unspecified), the outcome was “inactive; 0”.
In the case of `Cc1ccc(-c2cc(-c3ccccc3)[nH]c(=S)c2C#N)cc1`, the outcome is reported as “inactive; 0”.
For `O=C(NC(=S)N1CCN(Cc2ccc3c(c2)OCO3)CC1)c1cccc(Br)c1`, the outcome was “inactive; 0”.
In the case of `Cc1cccc(C)c1NC(=S)NC(=O)CCc1ccccc1`, the outcome is reported as “inactive; 0”.
For `CCn1nc(C(=O)OCC(=O)N2CCc3ccccc32)c2ccccc2c1=O`, the outcome was “inactive; 0”.
`CCC1c2ccc(C)n2CCN1C(=O)Nc1ccccc1C(=O)OC` (stereo unspecified) was tested, and the outcome was “active; 2”.
With `CCNC(=S)Nc1scc(-c2ccccc2)c1C(=O)OCC` the outcome was “inactive; 0”.
With `CC(Oc1ccc2ccccc2c1)C(=O)NNC(=S)NC(=O)c1ccco1` (stereo unspecified) the outcome was “inactive; 4”.
`CCCn1c(=O)c2ccccc2n2c(SCc3nc4ccccc4s3)nnc12` was tested, and the outcome was “inactive; 0”.
With `COc1ccc(C(=O)NC(=S)NNC(=O)CCc2ccccc2)cc1` the outcome was “active; 1”.
In the case of `CCCN1C(=O)/C(=C/c2ccc(C)s2)NC1=S`, the outcome is reported as “inactive; 0”.
In the case of `O=C(CCc1ccccc1)NNC(=S)NC(=O)c1ccc(Cl)cc1`, the outcome is reported as “active; 1”.
`CCCN(CC1CC1)C(=S)Nc1ccc(Oc2ccccc2)cc1` was tested, and the outcome was “inactive; 0”.
With `Cc1cccc(OCC(=O)Nc2ccccc2N2CCN(C(=O)C(C)C)CC2)c1C` the outcome was “inactive; 0”.
`CC(C)CNC(=S)NC(=O)c1ccc(Cl)cc1Cl` was tested, and the outcome was “inactive; 0”.
For `CCCc1nnc2n1N=C(c1ccc(OC)c(OC)c1)CS2`, the outcome was “active; 2”.
In the case of `O=C(NC(=S)Nc1ccccc1N1CCOCC1)c1ccco1`, the outcome is reported as “inactive; 0”.
`Cc1cccc(NC(=S)NNC(=O)c2sccc2C)c1` was tested, and the outcome was “inactive; 0”.
With `CCCc1cc(-c2n[nH]c(=S)n2CC(C)C)cs1` the outcome was “inactive; 0”.
For `C=CCN(CC=C)C(=S)NC(=O)c1ccc(OC)c(Br)c1`, the outcome was “inactive; 0”.
In the case of `C=CCn1c(=S)[nH]c2ccc(Br)cc2c1=O`, the outcome is reported as “inactive; 0”.
For `COC(=O)c1sc(NC(=S)NC(=O)c2ccccc2)nc1C`, the outcome was “inactive; 0”.
`O=S(=O)(Nc1nc(-c2sccc2Cl)cs1)c1cc(Cl)ccc1Cl` was tested, and the outcome was “active; -1”.
For `Cc1ccc(CSc2ncnc3c2cnn3-c2ccc(C)cc2)cc1`, the outcome was “inactive; 0”.
With `CC(C)C(=O)Nc1ccccc1N1CCN(C(=O)c2ccccc2)CC1` the outcome was “inactive; 0”.
For `O=C(NN=C(Cc1ccccc1)Cc1ccccc1)c1ccc(F)cc1`, the outcome was “inactive; 0”.
With `CCC(C)(C)NC(=O)C(c1ccc(F)cc1)N(Cc1ccco1)C(=O)c1cnccn1` (stereo unspecified) the outcome was “inactive; 0”.
`CCc1cc(C(=O)NNC(=S)Nc2cc(C)ccc2C)cs1` was tested, and the outcome was “inactive; 0”.
For `O=C(NC(=S)Nc1ccc(Oc2ccc(Cl)cc2)cc1)c1ccccc1`, the outcome was “inactive; 0”.
With `O=C1NC(=S)S/C1=C\c1ccc(SCc2ccccc2)o1` the outcome was “inactive; 0”.
With `CCc1nc(N2CCOCC2)c(C#N)c2c1CCCC2` the outcome was “active; 2”.
`CCC(Sc1ccc2nnc(-c3ccc(F)cc3)n2n1)C(=O)OC` (stereo unspecified) was tested, and the outcome was “inactive; 0”.
With `O=C(N/C(=N\O)c1ccccc1)Nc1ccc(Cl)cc1` the outcome was “active; 2”.
For `O=c1c2ccccc2[nH]c(=S)n1CCCN1CCN(C2CCCCC2)CC1`, the outcome was “inactive; 0”.
In the case of `CCc1c(C)c(C#N)c2nc3ccccc3n2c1NCc1ccco1`, the outcome is reported as “inactive; 0”.
`COC(=O)c1ccc(NS(=O)(=O)c2ccc(SC)cc2)cc1` was tested, and the outcome was “inactive; 0”.
With `CC12CC3CC(C)(C1)CC(C(=O)NC(=S)N1CCCCC1)(C3)C2` the outcome was “inactive; 0”.
In the case of `CCCN(CCC)CCCNC(=O)c1cc2c(=O)n(C)c3ccccc3c2n1C`, the outcome is reported as “inactive; 0”.
`CCCN(CCC)C(=S)NC(=O)c1ccc(-c2ccccc2)cc1` was tested, and the outcome was “inactive; 0”.
With `Cc1ccc(C(=O)CC(=O)c2cc(Cl)ccc2O)cc1` the outcome was “inactive; 0”.
For `COc1ccc(-c2nnc(NC(=O)c3ccc(F)cc3)o2)cc1`, the outcome was “inactive; 0”.
`C=CCCCCCCCCc1nc(=S)[nH][nH]1` was tested, and the outcome was “inactive; 0”.
In the case of `O=C(NC(=S)Nc1ccccc1)c1cc(-c2ccccc2)nc2ccccc12`, the outcome is reported as “inactive; 0”.
`FC(F)(F)Oc1ccc(NC(=S)NCc2ccccc2)cc1` was tested, and the outcome was “inactive; 4”.
For `CN(C)CCCNC(=O)c1ccc(-c2nc(-c3ccc(Cl)cc3)cs2)cc1`, the outcome was “inactive; 0”.
For `CCc1cc2cccc(C)c2nc1SCC(=O)c1ccc(NC(C)=O)cc1`, the outcome was “inactive; 0”.
With `CCCc1cc(-c2n[nH]c(=S)n2Cc2ccccc2)cs1` the outcome was “active; -1”.
With `CCOc1ccc2nc(/N=C/c3c(C)[nH]n(-c4ccc(C)cc4)c3=O)sc2c1` the outcome was “inactive; 0”.
In the case of `CC(=O)c1c(N2CCCC2)[nH]c(-c2ccccc2)nc1=S`, the outcome is reported as “active; 2”.
In the case of `COC(=O)c1ccccc1NC(=O)Nc1cnccn1`, the outcome is reported as “inactive; 0”.
For `O=C1c2ccccc2NC(c2ccc(-c3cccc(Cl)c3)o2)N1O` (stereo unspecified), the outcome was “inactive; 0”.
For `Fc1ccc2nc(-c3ccccc3)nc(SCc3nnc(-c4ccccc4)o3)c2c1`, the outcome was “inactive; 0”.
For `CCn1c(=O)c(C(=O)NCCCO)c(O)c2ccccc21`, the outcome was “active; 2”.
In the case of `O=C(NC(=S)N1CCN(c2ccc([N+](=O)[O-])cc2)CC1)c1ccc(F)cc1`, the outcome is reported as “inactive; 0”.
For `C/C(=N\NC(=O)c1cccc(F)c1)c1ccc(Br)s1`, the outcome was “active; 1”.
`O=S(=O)(c1ccc(-c2nnc(SCc3nnc(-c4ccccc4)o3)o2)cc1)N1CCCC1` was tested, and the outcome was “inactive; 0”.
`Cc1cc(C(=O)CSc2n[nH]c(N)n2)c(C)n1-c1cc(F)ccc1F` was tested, and the outcome was “inactive; 0”.
In the case of `COc1cc(/C=C2/SC(=S)NC2=O)ccc1OS(=O)(=O)c1ccc(C)cc1`, the outcome is reported as “inactive; 0”.
`O=C(NC(=S)Nc1ccc(N2CCOCC2)c(Cl)c1)c1cncc(Br)c1` was tested, and the outcome was “inactive; 0”.
In the case of `O=C(NC(=S)N1CCc2ccccc21)c1ccccc1Br`, the outcome is reported as “inactive; 0”.
With `S=C(Nc1ccc(Cl)cc1)c1nc2ccccc2[nH]1` the outcome was “inactive; 0”.
In the case of `COc1ccccc1C1=Nn2c(nnc2C2CCCCC2)SC1`, the outcome is reported as “inactive; 0”.
In the case of `COC(=O)C(C)N(C(=O)c1cccc2ccccc12)c1c(C)cccc1C` (stereo unspecified), the outcome is reported as “inactive; 0”.
For `CCOC(=O)C1=C(C)Nc2nnnn2C1c1ccccc1Cl` (stereo unspecified), the outcome was “inactive; 0”.
In the case of `C/C(=N\NC(=O)c1ccccc1O)c1ccc(Br)s1`, the outcome is reported as “inactive; 0”.
For `COc1cc(/C=C(\C#N)C(=O)Nc2cccnc2)ccc1OC(C)C`, the outcome was “active; 2”.
In the case of `CCc1ccc(NC(=S)NNC(=O)c2ccccc2OC(F)F)cc1`, the outcome is reported as “inactive; 0”.
With `CC(=O)Nc1ccc(C(=O)CSc2nc3ccc(C)cc3[nH]2)cc1` the outcome was “inactive; 0”.
In the case of `O=C(Nc1nncs1)c1ccccc1NS(=O)(=O)c1cccs1`, the outcome is reported as “inactive; 0”.
In the case of `Cc1cccc(C(=O)NC(=S)NNC(=O)c2ccc(Cl)cc2)c1`, the outcome is reported as “active; 1”.
`O=C(NC(=S)N1CCN(c2ccc(C(F)(F)F)cc2[N+](=O)[O-])CC1)c1cccs1` was tested, and the outcome was “inactive; 0”.
With `CCc1nc(SCC(=O)N2CC(=O)Nc3ccccc32)c2c(C)c(C)sc2n1` the outcome was “inactive; 0”.
`CCc1cccc(NC(=O)CSC2=NS(=O)(=O)c3ccccc32)c1` was tested, and the outcome was “inactive; 0”.
In the case of `O=C1NC(=S)/C(=C\c2ccc(-c3ccccc3Cl)o2)S1`, the outcome is reported as “inactive; 3”.
In the case of `COc1ccc(/C=N\NC(=S)SCN2C(=O)C3CCC(C)(C2=O)C3(C)C)cc1` (stereo unspecified), the outcome is reported as “inactive; 0”.
`Cc1ccc(NC(=S)c2nc3ccccc3[nH]2)c(C)c1` was tested, and the outcome was “inactive; 0”.
With `CC(C)CNC(=S)NC(=O)c1ccc([N+](=O)[O-])cc1` the outcome was “inactive; 0”.
`C=CCN(CC=C)C(=S)NC(=O)c1ccc([N+](=O)[O-])cc1` was tested, and the outcome was “inactive; 0”.
`COC(=O)c1ccc(-n2c(C)cc(C(=O)CSc3ccc(NC(C)=O)cc3)c2C)cc1` was tested, and the outcome was “active; 2”.
For `S=C(Nc1ccc(Oc2ccccc2)cc1)NC1CCCC1`, the outcome was “active; 2”.
`COc1ccccc1C(=O)NNC(=S)NC(=O)c1ccco1` was tested, and the outcome was “inactive; 4”.
For `O=c1c(-c2ccccc2)nc(-c2ccccc2)cn1O`, the outcome was “inactive; 0”.
`COc1ccc2nc(N3C(=O)/C(=C/c4ccccc4)NC3=S)sc2c1` was tested, and the outcome was “inactive; 0”.
With `CC(C)(C)NC(=O)C(c1ccncc1)N(C(=O)c1csnn1)c1ccccc1` (stereo unspecified) the outcome was “active; -1”.
`Cc1sc2ncnc(SCc3ccco3)c2c1C` was tested, and the outcome was “inactive; 0”.
With `CCCOc1ccc(C(=O)NNC(=S)NC(=O)CC)cc1` the outcome was “inactive; 0”.
In the case of `CCCCN(CCCC)C(=S)NC(=O)c1ccccc1Cl`, the outcome is reported as “inactive; 0”.
`Cc1ccc(C(=O)N/N=C(/CC(=O)c2cccs2)C(F)(F)F)cc1` was tested, and the outcome was “active; -1”.

Source: PubChem BioAssay AID623869 (Vanderbilt High Throughput Screening Facility, 2012)
